# In the library only some 0.62% were active in any assay of this set; here they are far more common.
# TNAP act hiacc: TNAP activators at high phosphate acceptor level, primary screen, biochemical, luminescence, uHTS. 200,000 tested, under 10 active. Alkaline phosphatase, tissue-nonspecific isozyme (Homo sapiens), P05186. activation factor at 20 µM. purified TNAP, CDP-star luminescence, 1 M DEA, 30 min; active compounds read high; 0 = EDTA background, 1 = DMSO-only activity;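 active = activation factor at least 2 at 20 µM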
#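 Measured by: Luminescent substrate turnover signal | Test system: Human TNAP | Input: TNAP 1/800 final | Dosing: 20 µM single point | Schedule: 30 min, room temperature | Controls: EDTA wells as negative control, DMSO wells as positive control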
# PMI act hi M6P: human PMI activators, high substrate, primary screen, biochemical, fluorescence intensity, near-saturating mannose 6-phosphate; Mannose-6-phosphate isomerase (Homo sapiens), P34949; coupled PMI enzyme assay, resazurin fluorescence, 20 min; active compounds read high; 1 = untreated enzyme, 0 = substrate-free blank; actives 0.34% (n = 190,000); activation factor at 20 µM;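 active = activation factor of 2 or more at 20 µM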
# Target sequence (P34949 whole entry, looked up): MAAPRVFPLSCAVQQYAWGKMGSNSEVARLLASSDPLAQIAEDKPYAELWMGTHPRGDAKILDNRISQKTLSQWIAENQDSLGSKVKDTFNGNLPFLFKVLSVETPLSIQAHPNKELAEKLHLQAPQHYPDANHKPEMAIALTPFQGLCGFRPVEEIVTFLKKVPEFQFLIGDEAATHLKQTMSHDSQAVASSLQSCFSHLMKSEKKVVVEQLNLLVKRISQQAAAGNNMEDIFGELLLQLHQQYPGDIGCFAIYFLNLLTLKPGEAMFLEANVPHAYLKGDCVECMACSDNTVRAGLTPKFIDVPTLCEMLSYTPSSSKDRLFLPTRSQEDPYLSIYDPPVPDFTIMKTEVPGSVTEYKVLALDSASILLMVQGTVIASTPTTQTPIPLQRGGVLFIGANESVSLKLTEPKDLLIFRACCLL
#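 Material: human phosphomannose isomerase with PGI, G6PDH, diaphorase coupling enzymes. Quantity: 15 ng/mL PMI. Medium: HEPES pH 7.4 buffer with MgCl2 and Tween-20. Reagent: Near-saturating mannose-6-phosphate, 1.0 mM. Compound: 20 µM single dose. Times: enzyme reaction with compound 20 min at room temperature. Detection: resorufin fluorescence at Ex 544/Em 590 nm.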
# TNAP inh hi DEA: human TNAP enzyme inhibitors, primary screen, biochemical, luminescent, high phosphate acceptor level, uHTS. Alkaline phosphatase, tissue-nonspecific isozyme (Homo sapiens), P05186. purified TNAP, CDP-star luminescence, 1 M DEA. inhibition, % at 20 µM. actives 0.03% (n = 200,000). AID 1135, 2008;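 active = over 50% inhibition of tissue-nonspecific alkaline phosphatase at 20 µM in the single-dose screen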;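 also: plate controls were DMSO wells for no effect and EDTA-quenched wells as full inhibition for full effect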
# TNAP inh noacc: human TNAP enzyme inhibitors, primary screen, biochemical, luminescent, no phosphate acceptor, uHTS. purified TNAP, CDP-star luminescence, 30 min. actives 0.26% (n = 200,000). inhibition, % at 20 µM. Alkaline phosphatase, tissue-nonspecific isozyme (Homo sapiens), P05186. AID 1012, 2008;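 active = tissue-nonspecific alkaline phosphatase inhibition above about 50% at 20 µM in the single-dose screen, limit read from the data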;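 also: 0% = DMSO negative control and 100% = EDTA positive control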
# PMI act: activators of human PMI, primary screen, biochemical, fluorescence intensity, near-Km mannose 6-phosphate; actives 0.005% (n = 190,000); activation factor at 20 µM; purified human PMI, coupled resazurin fluorescence, 20 min; active compounds read high; 1 = vehicle control, 0 substrate-free wells; AID 1214, 2008;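 active = activation factor of 2 or more at 20 µM, relative to plate controls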
# Starred values were filed as active, the others as inactive.
SMILES,TNAP act hiacc,PMI act hi M6P,TNAP inh hi DEA,TNAP inh noacc,PMI act
O=C(Nc1cccc(O)c1)c1ccc(Br)cc1,1,0.9,0,-7,0.9
O=C(O)C/C=C(/NC(=O)OCc1ccccc1)C(=O)OCc1ccccc1,1,2.8*,0,1,1.9
Cc1c(Br)c(=O)oc2c(Br)c(O)c(O)cc12,1,1.3,2,50*,0.9
CCN(CC)S(=O)(=O)c1ccc(OC(C)C)c(NC(=O)c2c3c(nc4ccccc24)CCN(Cc2ccccc2)C3)c1,1,0.9,-2,-4,1
NS(=O)(=O)c1cccc(NC(=S)NC(=O)c2cccc([N+](=O)[O-])c2)c1,0.9,1,7,70*,1.1
COc1ccc(C(=O)CSc2nc(C)cc(=O)[nH]2)cc1,1,1.2,-2,-15,1.1
O=C(Nc1ccccc1)Nc1ccc(F)cc1F,1,1,-2,-13,0.9
c1ccc2c(c1)CCCN2Cc1nnnn1CC1CCCO1 (configuration not stated),1,2.1*,1,-9,1.5
CC1=CC(C)(C)Nc2ccc(OS(=O)(=O)c3ccc(C)cc3)cc21,1,0.5,-2,-4,0.6
c1ccc(CCn2nnnc2CN2CCCc3ccccc32)cc1,1,2.1*,-3,-14,1
O=C(O)c1cc(-c2ccccc2)n[nH]1,1,1.1,2,86*,1.1
CC(Cc1cccnc1)NC(=O)c1ccccc1OC1CCN(S(C)(=O)=O)CC1 (configuration not stated),1.1,1.1,-5,-4,1
CN(C)Cc1ccccc1Sc1ccc(O)cc1O,1.1,0.9,-6,-10,1
O=C(CN1CCN(S(=O)(=O)c2ccc(F)cc2)CC1)c1ccc(O)c(O)c1,1,1.4,2,56*,1
O=C(NC(=S)Nc1cccc(NC(=O)c2ccccc2)c1)c1cccc([N+](=O)[O-])c1,1,1,4,3,0.8
COc1ccc(N(CC(=O)NCCC2=CCCCC2)S(=O)(=O)c2ccccc2)c(OC)c1,1,0.9,-2,1,0.9
CCOC(=O)c1n[nH]c2ccccc12,1,1,-2,58*,1
CCOc1ccc(C(=O)CN2CCN(S(=O)(=O)c3ccc(F)cc3)CC2)cc1,1,1.3,1,-3,1.2
N#Cc1ccccc1Sc1ccccc1C(=O)N1CCOCC1,1,1,-3,-6,0.9
O=C(Nc1ccc2c(c1)nc1n2CCN(Cc2ccccc2)C1)NC1CCCCC1,1,1.4,-3,-19,1.2
Cc1cc(=O)[nH]c(N=N/C(=N/Nc2ccccc2C)c2ccccc2)n1,0.6,1.8,38,28,1.5
Cc1c(Cl)sn(-c2ccc(Cl)cc2)c1=O,1.1,1,-8,-16,0.4
CCCn1cc2c(c1-c1cccc(C)c1)c(=O)n(C)c(=O)n2C,1,1.1,-2,-11,1
O=C(O)c1ccccc1C(=O)NNc1ccc(Cl)cc1,1,2.4*,-1,-10,1.6
Cc1cc(C)c2nc(NC(=O)[C@@H](NC(=O)c3cccc(S(=O)(=O)N4CCOCC4)c3)C(C)C)sc2c1,1,1,-4,-5,1.1
SMILES,TNAP act hiacc,PMI act hi M6P,TNAP inh hi DEA,TNAP inh noacc,PMI act
COC(=O)c1cccc(Cn2c(Cl)c(/C=N/Nc3ccccc3C)sc2=O)c1,1,2.5*,-1,-7,1.5
O=C(c1ccc(Cl)cc1)c1c[nH]c(C(=O)NNc2ccccc2)c1,1.1,2.1*,-7,-17,1.7
O=C1CSCN1c1ccc(Cl)cc1,1,1,-2,-4,0.9
O=C(O)CCCC(=O)N1CCc2cc(S(=O)(=O)NCc3ccc(F)cc3)ccc21,1,1.1,0,-1,1.1
CCSc1cc(C2C(C(=O)OC)=C(C)NC3=C2C(=O)CCC3)c(C)o1 (configuration not stated),1.1,2.1*,-7,-12,1.1
CC(N1CCOC1=O)S(=O)(=O)c1ccccc1 (configuration not stated),1,2*,2,-8,1.6
CCCCCCCn1c(C)nnc1-c1cnn(C)c1N,1,1.1,-4,-12,1.1
Cc1c(C(=O)O)cccc1-c1ccc(/C=N/Nc2ccc(Br)cc2)o1,1,2.2*,-1,-7,1.6
O=C(O)CCCNc1ccc([N+](=O)[O-])c(NCCCC(=O)O)n1,0.9,0.7,9,3,1
O=C(/C=C/c1ccccc1)NNc1ccc(Cl)cc1,1,2.7*,1,-5,1.8
Nc1ccc(Cc2ccc(N)c(O)c2)cc1O,0.8,0.5,21,57*,0.9
Cc1cccc(C)c1NC(=S)NCCc1ccc(O)c(O)c1,1,0.8,1,60*,0.5
Fc1ccc(N/N=C(/c2ccccc2)c2ccccn2)cc1,1,2*,2,-9,1.4
O=C(Nc1ccc(Cl)c(S(=O)(=O)N2CCOCC2)c1)c1ccccc1-c1ccc(C(F)(F)F)cc1,1,1.1,3,-10,0.9
CCCCN(C)CCC(=O)Nc1ccc(F)c(F)c1,1,1,-2,-13,1
COc1ccc(N/N=C(/N=Nc2nc(C)cc(=O)[nH]2)c2ccccc2)cc1,0.7,2.3*,29,31,1.8
Cc1ccc(S(=O)(=O)Oc2ccc(C(c3c(C)[nH][nH]c3=O)c3c(C)[nH][nH]c3=O)cc2)cc1,0.4,0.9,61*,-8,0.9
Cc1cc(C)c2c(NC(N)=S)n[nH]c2n1,1,1.1,-2,0,0.8
O=C(NNc1ccc([N+](=O)[O-])cc1)c1ccccc1F,0.6,2.3*,36,35,1.7
Cc1n[nH]c(C)c1S(=O)(=O)N1CCOCC1,1,1,2,57*,1
CC(=O)n1nc(-c2cccnc2)nc1NCc1cccs1,1.1,1.1,-6,57*,1.1
O=C(CSc1ccc2ccccc2c1)NCCc1ccc(O)c(O)c1,1,0.7,-2,54*,0.5
CCC(=O)n1nc(-c2cccnc2)nc1NCc1cccs1,1,0.9,4,69*,0.9

# Assay outcomes (PubChem BioAssay)
